Assay [1] concerns the target T1, Caspase-2 (Homo sapiens) (UniProt P42575).
T1 sequence (whole entry): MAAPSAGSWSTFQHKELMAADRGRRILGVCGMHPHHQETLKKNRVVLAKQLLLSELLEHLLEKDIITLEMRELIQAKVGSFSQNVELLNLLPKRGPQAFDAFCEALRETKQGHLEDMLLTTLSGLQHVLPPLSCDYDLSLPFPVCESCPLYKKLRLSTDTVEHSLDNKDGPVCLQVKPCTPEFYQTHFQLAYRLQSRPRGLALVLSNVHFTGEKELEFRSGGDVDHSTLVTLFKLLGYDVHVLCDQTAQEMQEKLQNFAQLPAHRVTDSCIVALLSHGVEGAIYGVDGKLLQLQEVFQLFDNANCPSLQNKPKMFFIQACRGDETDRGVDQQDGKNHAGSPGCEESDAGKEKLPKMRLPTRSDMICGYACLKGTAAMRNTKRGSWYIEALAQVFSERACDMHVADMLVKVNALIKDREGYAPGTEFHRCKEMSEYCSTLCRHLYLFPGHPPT
Kind of assay: Increase in procaspase 2 activity after 16 hrs in presence of surfactant CHAPS. In a few lines: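 Procaspase-2 was incubated with compound for 16 h in buffer containing CHAPS. Activity was then read by adding Ac-VDVAD-pNA substrate and monitoring absorbance at 405 nm.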

Assay [2] concerns the target T1, Caspase-2 (Homo sapiens). The experiment in a line: Increase in procaspase 2 activity after 30 mins in presence of surfactant CHAPS. The method, boiled down: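 Procaspase-2 was preincubated with compound for a short time (30 min) in CHAPS-containing buffer. Ac-VDVAD-pNA cleavage was then followed by absorbance at 405 nm.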
The target of assay [3] is T2, Caspase-2 (Homo sapiens, UniProt P42575).
T2 sequence (P42575 whole entry): T1 sequence (whole entry)
The experiment in a line: Activation of procaspase 2 after 24 hrs.

For assay [4], the target named is T3, Caspase-3 (Homo sapiens) (UniProt P42574).
T3 sequence (whole entry): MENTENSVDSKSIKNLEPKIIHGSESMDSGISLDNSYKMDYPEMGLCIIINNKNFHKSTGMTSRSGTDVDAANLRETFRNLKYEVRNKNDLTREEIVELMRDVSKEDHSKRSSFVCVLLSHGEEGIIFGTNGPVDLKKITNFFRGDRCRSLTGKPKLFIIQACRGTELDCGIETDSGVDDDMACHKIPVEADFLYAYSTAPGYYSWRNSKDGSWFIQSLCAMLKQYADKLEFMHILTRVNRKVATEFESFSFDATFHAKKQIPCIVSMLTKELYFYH
The experiment in a line: Activation of caspase 3 after 30 mins.

The nature of assay [5]: Activation of alkaline phosphatase after 30 mins.
The nature of assay [6]: Activation of procaspase 2 in presence of BSA.

The source made the active and inactive calls. No cut-off for these calls is given here.

In general, EC50 refers to the concentration that produces a half-maximal response. A low value points to a more potent agent. Consider `CN(C)CCNC(=O)COc1ccc(C23CC4CC(CC(C4)C2)C3)cc1`, for which the outcome in assay [1] and in assay [4] was Active. Moreover, the outcome in assay [2] was inactive. The molecule also returned an EC50 in assay [3] of 25 µM.
In turn, `CCCCCCCCCCNC(=O)CCC` gave a concentration for a half-maximal effect (EC50) in assay [3] of 66 µM.
In turn, `NCCCNCCNCCCN` displayed an EC50 in assay [3] of 50 µM. Also, the outcome in assay [5] and in assay [4] was Active.
`CC1CCCN(CC(O)COc2ccc(C34CC5CC(CC(C5)C3)C4)cc2)C1` (stereo unspecified) returned a concentration for a half-maximal effect (EC50) in assay [3] of 25 µM. Also, the result in assay [4] was Active.
In turn, `NCCCNCCCCNCCCN` [SPERMINE] had an EC50 in assay [3] of 8.5 µM. In assay [4], the outcome was Active.
`Cc1cc(NNC(=O)C(c2ccccc2)c2ccccc2)c2ccc(C)c(C)c2n1` yielded an EC50 in assay [3] of 50 µM.
`CCCCCCCCCCCCCCCC[n+]1ccccc1` registered an EC50 in assay [3] of 21 µM.
Consider `C[C@@H](CCC(=O)NCCC[N+](C)(C)CCCS(=O)(=O)[O-])[C@H]1CC[C@H]2[C@@H]3[C@H](O)C[C@@H]4C[C@H](O)CC[C@]4(C)[C@H]3C[C@H](O)[C@]12C`, for which, in assay [6], the result was inactive. The outcome in assay [4] was Active.

Source of the values: ChEMBL document CHEMBL1144781, “Identification of promiscuous small molecule activators in high-throughput enzyme activation screens” (J Med Chem, 2008).
